From ChEMBL document CHEMBL1154352, “Toll-like receptor 7 selective synthetic oligoribonucleotide agonists: synthesis and structure-activity relationship studies” (J Med Chem, 2009)
The source made the active and inactive calls. The calls are words filed in the database; no cut-off is given here.

How the values were obtained:
PBMC [1] = assay: Immunomodulatory activity in human PBMC assessed as induction of IFN-alpha at 100 ug/ml after 24 hrs
Splenocyte [2] = assay: Immunomodulatory activity in C57BL/6 mouse splenocytes bearing TLR7 receptor assessed as IL6 release at 100 ug/ml after 24 hrs by ELISA; type: functional, cell-based
How it was run: (§1)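 C57BL/6 splenocytes in RPMI 1640 with 10% FBS, penicillin/streptomycin, 2 mM L-glutamine, plated at 5 × 10^6 cells/mL; compounds in PBS added, 37 °C for 24 h. Supernatant IL-12 and IL-6 by ELISA; representative of three independent experiments.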

Homo sapiens = organism: Homo sapiens; assay: Ratio of human TLR7 activity to human TLR8 activity
How it was run: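 TLR7/TLR8 ratio computed from fold NF-κB (SEAP reporter) activation in HEK293 cells stably expressing human TLR7 versus TLR8, compounds at 50 μg/mL, 18 h exposure; representative of three independent experiments.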

[3] = Metabolic stability in human serum assessed as full length product remaining after 10 mins by HPLC; type: ADME, cell-free; settings: read-out: Stability
How it was run: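 About 0.5 A260 units compound in 1% human serum in PBS, 37 °C; aliquot taken at 10 min, analysed by anion-exchange HPLC for percent intact full-length product.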

[4] = target: T1, Toll-like receptor 8 (Homo sapiens) (UniProt Q9NR97); assay: Activation of human TLR8 expressed in HEK293XL assessed as fold induction of NF-kappaB activity at 50 ug/ml after 18 hrs by reporter gene assay relative to control
T1 sequence (whole entry): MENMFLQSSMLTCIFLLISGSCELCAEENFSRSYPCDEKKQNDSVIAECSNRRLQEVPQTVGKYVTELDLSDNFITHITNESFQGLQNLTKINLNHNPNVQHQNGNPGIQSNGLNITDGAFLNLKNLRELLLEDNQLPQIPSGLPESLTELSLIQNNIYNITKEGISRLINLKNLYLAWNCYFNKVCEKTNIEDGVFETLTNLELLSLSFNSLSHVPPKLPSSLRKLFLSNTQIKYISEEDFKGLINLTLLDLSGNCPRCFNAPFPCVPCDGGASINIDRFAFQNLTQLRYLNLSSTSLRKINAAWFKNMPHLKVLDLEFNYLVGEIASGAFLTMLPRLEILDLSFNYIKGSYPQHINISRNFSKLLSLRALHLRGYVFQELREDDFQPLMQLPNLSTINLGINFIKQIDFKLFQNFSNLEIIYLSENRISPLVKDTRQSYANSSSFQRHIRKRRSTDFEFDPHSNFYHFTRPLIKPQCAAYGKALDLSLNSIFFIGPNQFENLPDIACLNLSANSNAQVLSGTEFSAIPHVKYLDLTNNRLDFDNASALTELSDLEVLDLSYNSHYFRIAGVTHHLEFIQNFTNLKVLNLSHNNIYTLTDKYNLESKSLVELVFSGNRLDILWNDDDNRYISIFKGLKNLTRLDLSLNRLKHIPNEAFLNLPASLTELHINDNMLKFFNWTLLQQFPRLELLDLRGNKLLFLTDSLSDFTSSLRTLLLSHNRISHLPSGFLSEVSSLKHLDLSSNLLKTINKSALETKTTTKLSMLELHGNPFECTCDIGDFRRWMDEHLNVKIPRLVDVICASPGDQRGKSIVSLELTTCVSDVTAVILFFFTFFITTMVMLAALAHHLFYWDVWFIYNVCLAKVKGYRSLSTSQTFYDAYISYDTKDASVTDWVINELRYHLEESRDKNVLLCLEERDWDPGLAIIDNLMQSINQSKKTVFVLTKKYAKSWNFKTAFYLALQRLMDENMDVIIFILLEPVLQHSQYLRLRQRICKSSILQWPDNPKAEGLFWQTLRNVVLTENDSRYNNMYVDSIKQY
How it was run: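 HEK293 cells stably expressing human TLR7 or TLR8, transiently transfected with SEAP reporter plasmid; medium replaced, SIMRA compounds added, 18 h incubation. Supernatant SEAP measured by QuantiBlue; expressed as fold increase in NF-κB activity over PBS control. Tabulated data at 50 μg/mL, representative of three independent experiments.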

PBMC [5] = assay: Immunomodulatory activity in human PBMC assessed as induction of IL12 at 100 ug/ml after 24 hrs; type: functional, cell-based
How it was run: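 Human PBMCs plated at 5 × 10^6 cells/mL; compounds dissolved in PBS added at various concentrations, 37 °C for 24 h. Supernatant cytokines/chemokines quantified with human Luminex multiplex kit.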

Splenocyte [6] = assay: Immunomodulatory activity in C57BL/6 mouse splenocytes bearing TLR7 receptor assessed as IL12 release at 100 ug/ml after 24 hrs by ELISA; type: functional, cell-based
How it was run: as §1

[7] = target: Toll-like receptor 3 (Homo sapiens) (UniProt O15455); assay: Activation of human TLR3 expressed in HEK293 assessed as induction of NF-kappaB activity reporter gene assay; type: cell-based
Sequence of Toll-like receptor 3 (Homo sapiens) (O15455 whole entry): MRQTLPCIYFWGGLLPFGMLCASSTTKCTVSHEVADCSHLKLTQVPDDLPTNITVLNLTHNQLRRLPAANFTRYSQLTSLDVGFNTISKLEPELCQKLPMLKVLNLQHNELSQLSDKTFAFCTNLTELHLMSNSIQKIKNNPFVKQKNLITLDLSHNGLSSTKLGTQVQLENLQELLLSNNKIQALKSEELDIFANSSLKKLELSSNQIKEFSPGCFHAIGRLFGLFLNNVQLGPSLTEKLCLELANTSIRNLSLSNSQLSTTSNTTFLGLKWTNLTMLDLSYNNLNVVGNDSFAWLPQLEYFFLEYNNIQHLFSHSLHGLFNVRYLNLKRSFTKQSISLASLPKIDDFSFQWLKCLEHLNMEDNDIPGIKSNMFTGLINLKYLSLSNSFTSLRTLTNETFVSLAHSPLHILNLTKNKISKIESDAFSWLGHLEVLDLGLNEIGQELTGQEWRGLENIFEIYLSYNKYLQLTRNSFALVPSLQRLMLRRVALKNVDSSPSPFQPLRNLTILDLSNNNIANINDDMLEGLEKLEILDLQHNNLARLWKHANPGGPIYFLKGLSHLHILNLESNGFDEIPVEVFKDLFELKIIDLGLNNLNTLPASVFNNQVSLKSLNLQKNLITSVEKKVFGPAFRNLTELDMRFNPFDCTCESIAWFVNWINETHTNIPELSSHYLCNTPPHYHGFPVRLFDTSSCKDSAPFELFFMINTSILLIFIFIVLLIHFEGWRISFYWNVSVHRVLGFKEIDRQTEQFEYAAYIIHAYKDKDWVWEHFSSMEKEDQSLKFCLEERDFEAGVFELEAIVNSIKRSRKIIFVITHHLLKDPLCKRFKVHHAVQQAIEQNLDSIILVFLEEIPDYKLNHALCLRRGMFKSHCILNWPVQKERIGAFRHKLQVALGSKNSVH

Nc1ccn([C@@H]2O[C@H](CO)[C@@H](OP(=O)(S)OC[C@H]3O[C@@H](n4ccc(=O)[nH]c4=O)[C@H](O)[C@@H]3OP(=O)(S)OC[C@H]3O[C@@H](n4ccc5c(=O)[nH]c(N)nc54)[C@H](O)[C@@H]3OP(=O)(S)OC[C@H]3O[C@@H](n4cnc5c(N)ncnc54)[C@H](O)[C@@H]3OP(=O)(S)OC[C@H]3O[C@@H](n4ccc5c(=O)[nH]c(N)nc54)[C@H](O)[C@@H]3OP(=O)(S)OC[C@H]3O[C@@H](n4cnc5c(N)ncnc54)[C@H](O)[C@@H]3OP(=O)(S)OC[C@H]3O[C@@H](n4cnc5c(N)ncnc54)[C@H](O)[C@@H]3OP(=O)(S)OC[C@H]3O[C@@H](n4ccc5c(=O)[nH]c(N)nc54)[C@H](O)[C@@H]3OP(=O)(S)OC[C@H]3O[C@@H](n4ccc(N)nc4=O)[C@H](O)[C@@H]3OP(=O)(S)OC[C@H]3O[C@@H](n4ccc(=O)[nH]c4=O)[C@H](O)[C@@H]3OP(=O)(S)OC[C@H]3O[C@@H](n4ccc(=O)[nH]c4=O)[C@H](O)[C@@H]3OP(=O)(S)OCC(O)COP(=O)(S)O[C@H]3[C@@H](O)[C@H](n4ccc(=O)[nH]c4=O)O[C@@H]3COP(=O)(S)O[C@H]3[C@@H](O)[C@H](n4ccc(=O)[nH]c4=O)O[C@@H]3COP(=O)(S)O[C@H]3[C@@H](O)[C@H](n4ccc(N)nc4=O)O[C@@H]3COP(=O)(S)O[C@H]3[C@@H](O)[C@H](n4ccc5c(=O)[nH]c(N)nc54)O[C@@H]3COP(=O)(S)O[C@H]3[C@@H](O)[C@H](n4cnc5c(N)ncnc54)O[C@@H]3COP(=O)(S)O[C@H]3[C@@H](O)[C@H](n4cnc5c(N)ncnc54)O[C@@H]3COP(=O)(S)O[C@H]3[C@@H](O)[C@H](n4ccc5c(=O)[nH]c(N)nc54)O[C@@H]3COP(=O)(S)O[C@H]3[C@@H](O)[C@H](n4cnc5c(N)ncnc54)O[C@@H]3COP(=O)(S)O[C@H]3[C@@H](O)[C@H](n4ccc5c(=O)[nH]c(N)nc54)O[C@@H]3COP(=O)(S)O[C@H]3[C@@H](O)[C@H](n4ccc(=O)[nH]c4=O)O[C@@H]3COP(=O)(S)O[C@H]3[C@@H](O)[C@H](n4ccc(N)nc4=O)O[C@@H]3CO)[C@H]2O)c(=O)n1 (some centres undefined)
IFN-alpha (PBMC [1]): 123 pg/mL
Activity (Splenocyte [2]): Active
Ratio (Homo sapiens): 69
remaining at 10 min [3]: 72%
fold change (FC) [4]: 0.4
Activity (PBMC [5]): 1750 pg/mL
Activity (Splenocyte [6]): Active
Activity [7]: inactive

Nc1ccn([C@@H]2O[C@H](COP(=O)(S)O[C@H]3[C@@H](O)[C@H](n4cnc5c(N)ncnc54)O[C@@H]3CO)[C@@H](OP(=O)(S)OC[C@H]3O[C@@H](n4ccc(=O)[nH]c4=O)[C@H](O)[C@@H]3OP(=O)(S)OC[C@H]3O[C@@H](n4ccc(=O)[nH]c4=O)[C@H](O)[C@@H]3OP(=O)(S)OC[C@H]3O[C@@H](n4ccc5c(=O)[nH]c(N)nc54)[C@H](O)[C@@H]3OP(=O)(S)OC[C@H]3O[C@@H](n4cnc5c(N)ncnc54)[C@H](O)[C@@H]3OP(=O)(S)OC[C@H]3O[C@@H](n4cnc5c(N)ncnc54)[C@H](O)[C@@H]3OP(=O)(S)OC[C@H]3O[C@@H](n4ccc5c(=O)[nH]c(N)nc54)[C@H](O)[C@@H]3OP(=O)(S)OC[C@H]3O[C@@H](n4ccc(N)nc4=O)[C@H](O)[C@@H]3OP(=O)(S)OC[C@H]3O[C@@H](n4ccc(=O)[nH]c4=O)[C@H](O)[C@@H]3OP(=O)(S)OC[C@H]3O[C@@H](n4ccc(=O)[nH]c4=O)[C@H](O)[C@@H]3OP(=O)(S)OCC(O)COP(=O)(S)O[C@H]3[C@@H](O)[C@H](n4ccc(=O)[nH]c4=O)O[C@@H]3COP(=O)(S)O[C@H]3[C@@H](O)[C@H](n4ccc(=O)[nH]c4=O)O[C@@H]3COP(=O)(S)O[C@H]3[C@@H](O)[C@H](n4ccc(N)nc4=O)O[C@@H]3COP(=O)(S)O[C@H]3[C@@H](O)[C@H](n4ccc5c(=O)[nH]c(N)nc54)O[C@@H]3COP(=O)(S)O[C@H]3[C@@H](O)[C@H](n4cnc5c(N)ncnc54)O[C@@H]3COP(=O)(S)O[C@H]3[C@@H](O)[C@H](n4cnc5c(N)ncnc54)O[C@@H]3COP(=O)(S)O[C@H]3[C@@H](O)[C@H](n4ccc5c(=O)[nH]c(N)nc54)O[C@@H]3COP(=O)(S)O[C@H]3[C@@H](O)[C@H](n4ccc(=O)[nH]c4=O)O[C@@H]3COP(=O)(S)O[C@H]3[C@@H](O)[C@H](n4ccc(=O)[nH]c4=O)O[C@@H]3COP(=O)(S)O[C@H]3[C@@H](O)[C@H](n4ccc(N)nc4=O)O[C@@H]3COP(=O)(S)O[C@H]3[C@@H](O)[C@H](n4cnc5c(N)ncnc54)O[C@@H]3CO)[C@H]2O)c(=O)n1 (some centres undefined)
IFN-alpha (PBMC [1]): 218 pg/mL
Activity (Splenocyte [2]): Active
Ratio (Homo sapiens): 11.9
remaining at 10 min [3]: 79%
fold change (FC) [4]: 2
Activity (PBMC [5]): 442 pg/mL
Activity (Splenocyte [6]): Active
Activity [7]: inactive

Nc1ccn([C@@H]2O[C@H](COP(=O)(S)O[C@H]3[C@@H](O)[C@H](n4cnc5c(N)ncnc54)O[C@@H]3CO)[C@@H](OP(=O)(S)OC[C@H]3O[C@@H](n4ccc(=O)[nH]c4=O)[C@H](O)[C@@H]3OP(=O)(S)OC[C@H]3O[C@@H](n4ccc(=O)[nH]c4=O)[C@H](O)[C@@H]3OP(=O)(S)OC[C@H]3O[C@@H](n4ccc5c(=O)[nH]c(N)nc54)[C@H](O)[C@@H]3OP(=O)(S)OC[C@H]3O[C@@H](n4cnc5c(N)ncnc54)[C@H](O)[C@@H]3OP(=O)(S)OC[C@H]3O[C@@H](n4ccc(N)nc4=O)[C@H](O)[C@@H]3OP(=O)(S)OC[C@H]3O[C@@H](n4ccc5c(=O)[nH]c(N)nc54)[C@H](O)[C@@H]3OP(=O)(S)OC[C@H]3O[C@@H](n4cnc5c(N)ncnc54)[C@H](O)[C@@H]3OP(=O)(S)OC[C@H]3O[C@@H](n4ccc(=O)[nH]c4=O)[C@H](O)[C@@H]3OP(=O)(S)OC[C@H]3O[C@@H](n4ccc(=O)[nH]c4=O)[C@H](O)[C@@H]3OP(=O)(S)OCC(O)COP(=O)(S)O[C@H]3[C@@H](O)[C@H](n4ccc(=O)[nH]c4=O)O[C@@H]3COP(=O)(S)O[C@H]3[C@@H](O)[C@H](n4ccc(=O)[nH]c4=O)O[C@@H]3COP(=O)(S)O[C@H]3[C@@H](O)[C@H](n4cnc5c(N)ncnc54)O[C@@H]3COP(=O)(S)O[C@H]3[C@@H](O)[C@H](n4ccc5c(=O)[nH]c(N)nc54)O[C@@H]3COP(=O)(S)O[C@H]3[C@@H](O)[C@H](n4ccc(N)nc4=O)O[C@@H]3COP(=O)(S)O[C@H]3[C@@H](O)[C@H](n4cnc5c(N)ncnc54)O[C@@H]3COP(=O)(S)O[C@H]3[C@@H](O)[C@H](n4ccc5c(=O)[nH]c(N)nc54)O[C@@H]3COP(=O)(S)O[C@H]3[C@@H](O)[C@H](n4ccc(=O)[nH]c4=O)O[C@@H]3COP(=O)(S)O[C@H]3[C@@H](O)[C@H](n4ccc(=O)[nH]c4=O)O[C@@H]3COP(=O)(S)O[C@H]3[C@@H](O)[C@H](n4ccc(N)nc4=O)O[C@@H]3COP(=O)(S)O[C@H]3[C@@H](O)[C@H](n4cnc5c(N)ncnc54)O[C@@H]3CO)[C@H]2O)c(=O)n1 (some centres undefined)
IFN-alpha (PBMC [1]): 233 pg/mL
Activity (Splenocyte [2]): Active
Ratio (Homo sapiens): 7.9
remaining at 10 min [3]: 86%
fold change (FC) [4]: 2.1
Activity (PBMC [5]): 394 pg/mL
Activity (Splenocyte [6]): Active
Activity [7]: inactive
